From PubChem
The list is not random: actives were taken first. Their share in the collection is about 1.3%.
TMEM16A act: mouse TMEM16A channel activation, primary screen. 0.3% of 340,000 active. Q8BHY3. HEK293 TMEM16A/YFP-H148Q/I152L, iodide quench fluorescence; active compounds read low. B-score at 10 µM;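 active = fluorescence-ratio B-score plate-corrected deviation score at least 3 library SD below zero, with starting fluorescence score within 5 deviations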;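 note: channel opened by trigger with iodide after compound preincubation; score built on the fluorescence ratio of max minus min over baseline; more negative score means more quench and so TMEM16A activation or potentiation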
MT1-MMP act inh: blocks activation of human MT1-MMP; P50281; AID 651647; HT1080 RFP-PRO-GFP cells, GFP/RFP ratio fluorescence, overnight; percent of plate control window, DMSO zero; 0.061% of 360,000 active; GFP/RFP ratio change, % at 20 µM;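 active = GFP/RFP ratio change of at least 30% with cell ATP level not reduced by more than half and red fluorescence within 50% of control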
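Test system: HT1080 cells expressing an RFP-PRO-GFP fluorescent reporter construct / Compound dosing: single-point 20 µM compound, 1% DMSO / Schedule: cells overnight before dosing, compound overnight, 37 °C, 5% CO2 / Evaluation: GFP/RFP fluorescence ratio / Control set: DMSO and RFP-L50D-GFP cell wells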
ANO1 block: blocks the mouse calcium-activated chloride channel TMEM16A; HEK293 TMEM16A/YFP iodide influx fluorescence, ionomycin; normalized B-score (activity score, 25-100; higher = stronger inhibition) at 10 µM; 1.2% of 310,000 active; AID 588511;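 active = ratio plate-corrected score three or more library SD toward inhibition, starting fluorescence score within five deviations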;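 note: score derived from kinetic fluorescence span divided by baseline fluorescence per well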
DAGLB inhibitor: diacylglycerol lipase beta (human) inhibition | Q8NCG7 | HEK293T DAGLB membrane lysate, EnzChek fluorogenic substrate | inhibition, % at 5.17 µM | 0.059% of 340,000 active | AID 504411; in the data active = inhibition above about 34%
Target sequence (Q8NCG7 whole entry, looked up): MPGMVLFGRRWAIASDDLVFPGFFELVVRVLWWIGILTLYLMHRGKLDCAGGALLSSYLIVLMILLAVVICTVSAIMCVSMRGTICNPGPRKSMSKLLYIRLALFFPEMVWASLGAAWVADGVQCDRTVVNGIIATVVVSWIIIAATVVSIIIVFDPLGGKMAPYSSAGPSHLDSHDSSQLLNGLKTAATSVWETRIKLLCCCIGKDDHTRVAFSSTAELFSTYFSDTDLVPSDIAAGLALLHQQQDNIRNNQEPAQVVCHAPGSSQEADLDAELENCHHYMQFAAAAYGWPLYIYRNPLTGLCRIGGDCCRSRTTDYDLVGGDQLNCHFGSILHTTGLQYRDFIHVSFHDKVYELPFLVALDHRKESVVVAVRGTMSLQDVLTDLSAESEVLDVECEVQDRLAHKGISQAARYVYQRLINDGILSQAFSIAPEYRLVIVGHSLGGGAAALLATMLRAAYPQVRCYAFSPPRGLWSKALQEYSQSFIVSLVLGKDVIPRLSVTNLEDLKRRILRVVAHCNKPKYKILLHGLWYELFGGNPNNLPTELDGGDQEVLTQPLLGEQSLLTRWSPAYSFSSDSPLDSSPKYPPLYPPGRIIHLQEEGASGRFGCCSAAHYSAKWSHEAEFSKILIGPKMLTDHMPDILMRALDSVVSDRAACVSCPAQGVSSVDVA
DAGLB inh conf: DAGLB (human) inhibition, confirmation screen. shares compounds with DAGLB inhibitor. HEK293T DAGLB membrane lysate, EnzChek fluorogenic substrate. inhibition, % at 5.17 µM. 73% of 190 active. AID 504445;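 active = mean inhibition over triplicate wells above a set limit taken from the primary lipase screen, cut at about 34% in these data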
Each line names hits and unclear results; the compound was inactive in the other large screens (follow-up assays come after a bar, where shown).

CCN(CCCNc1cc2c(c(N)c1S(=O)(=O)O)C(=O)c1ccccc1C2=O)c1ccccc1	DAGLB inhibitor 36 (no result: TMEM16A act, ANO1 block) | DAGLB inh conf 39
CCOc1ccc(Nc2nnc(SCc3nc4ccccc4c(=O)[nH]3)s2)cc1	DAGLB inhibitor 60 | DAGLB inh conf 74
C[C@H]1COC2=C1C(=O)C(=O)c1c2ccc2c1CCCC2(C)C	none
Cc1ccc(C(=O)NC(C)c2ccc(F)cc2)cc1 (stereo not given)	none
CCNC(=O)C1CCCN(C(=O)c2cnc3ccccc3n2)CC1 (stereo not given)	none (no result: TMEM16A act, ANO1 block, DAGLB inhibitor)
CC(C)C(=O)NC(c1cccs1)c1cc([N+](=O)[O-])c2cccnc2c1O (stereo not given)	DAGLB inhibitor 36 | DAGLB inh conf inactive
COc1ccc(C2/C=C\CN(C(=O)c3ccc(C)cc3)[C@H](Cc3ccccc3)C(=O)N2Cc2ccc(F)cc2)cc1 (stereo not given in full)	DAGLB inhibitor 40 | DAGLB inh conf 39
COc1ccccc1NC1=C(Cl)C(=O)OC1OC(=O)c1ccco1 (stereo not given)	none
Cc1ccc2c(c1)sc1nncn12	none (no result: TMEM16A act, ANO1 block)
CCCCCCCCCCC[C@@H](C[C@@H]1OC(=O)[C@H]1CCCCCC)OC(=O)[C@H](CC(C)C)NC=O	DAGLB inhibitor 49 | DAGLB inh conf 86
COC(=O)c1cc2c(-c3ccccc3)cc3ccccn3c-2c1C(=O)OC	DAGLB inhibitor 37 | DAGLB inh conf inactive
COc1cc(/C=C2/C(=O)NN(c3ccc(C)c(Cl)c3)C2=O)cc([N+](=O)[O-])c1O	DAGLB inhibitor 39 | DAGLB inh conf 38
COc1cc(N=Nc2ccc(Br)cc2)cc(C=O)c1O	DAGLB inhibitor 38 (no result: TMEM16A act, ANO1 block) | DAGLB inh conf inactive
CCOc1ccc(S(=O)(=O)N2CCCCC2)cc1NC(=O)CN1C(=O)NC(C)(c2ccc(C)cc2)C1=O (stereo not given)	none
Cc1coc2c1C(=O)C(=O)c1c-2ccc2c1CCCC2(C)C	DAGLB inhibitor 53 | DAGLB inh conf 58
Cc1ccccc1NC1=C(Cl)C(=O)OC1OC(=O)c1ccco1 (stereo not given)	DAGLB inhibitor 36 | DAGLB inh conf inactive
CCOC(=O)N1CCN(Cc2nc(N)nc(Nc3ccc(OC)cc3)n2)CC1	none
COc1ccc(S(=O)(=O)/N=C2\C=C(Nc3ccc(O)cc3)C(=O)c3ccccc32)cc1	DAGLB inhibitor 55 | DAGLB inh conf 50
O=C(O)c1ccccc1NS(=O)(=O)c1ccc(N/N=C/c2cccc(O)c2O)c([N+](=O)[O-])c1	DAGLB inhibitor 42 (no result: ANO1 block) | DAGLB inh conf 53
O=c1cc(CSc2nc3ccccc3[nH]2)c2ccccc2[nH]1	none
COC(=O)C1=C(C)NC(C)=C(C(=O)OC)C1C(=O)OCC(=O)N1CCCCC1C (stereo not given)	none (no result: ANO1 block)
CN(Cc1ccc2nsnc2c1)C(=O)C1CCC(=O)N(CCc2ccccc2)C1 (stereo not given)	none (no result: TMEM16A act, ANO1 block)
O=c1cc(-c2ccccc2Cl)oc2c(NS(=O)(=O)c3cc(Cl)cc(Cl)c3O)ccc(O)c12	ANO1 block 100, DAGLB inhibitor 41 | DAGLB inh conf 38
CC(=O)OCC1OC(n2cc(F)c(=O)[nH]c2=O)C(OC(C)=O)C1OC(C)=O (stereo not given)	none
O=C(NC1CCCC1)N[C@@H]1C=C[C@@H](CC(=O)N2CCOCC2)O[C@@H]1CO	none (no result: TMEM16A act, ANO1 block, DAGLB inhibitor)
CCc1ccc(NC(=S)Nc2ccc(S(=O)(=O)Nc3ncccn3)cc2)cc1	DAGLB inhibitor 54 | DAGLB inh conf inactive
CN(C)c1ccc(N=Nc2ccc(S(N)(=O)=O)cc2)cc1	DAGLB inhibitor 39 | DAGLB inh conf 39
O=[N+]([O-])c1ccc(N2CCN(c3ccc(F)cc3)CC2)cc1	DAGLB inhibitor 55 | DAGLB inh conf 99
CCN(Cc1ccccc1)c1ccc(N=Nc2nn(C)c(C)c2[N+](=O)[O-])cc1	DAGLB inhibitor 59 | DAGLB inh conf 56
COCCN1C(=O)COc2ccccc2C1C(=O)Nc1c(C)cccc1C (stereo not given)	none (no result: TMEM16A act, ANO1 block, DAGLB inhibitor)
COc1ccccc1N1CCN(C(=O)[C@@H]2CCCN2C2=NS(=O)(=O)c3ccccc32)CC1	none (no result: TMEM16A act, ANO1 block)
O=C(c1ccc(F)cc1)n1ccc(-c2cnc(-c3ccccc3)s2)n1	none
CC(=O)Nc1ccc(C=NNc2ccc(S(=O)(=O)Nc3ccccc3C(=O)O)cc2[N+](=O)[O-])cc1	DAGLB inhibitor 37 (no result: ANO1 block) | DAGLB inh conf 56
O=C(O)c1cc(S(=O)(=O)Nc2cc(Cl)ccc2Oc2ccccc2)ccc1O	DAGLB inhibitor 39 (no result: ANO1 block) | DAGLB inh conf 38
CCN(CC)c1ccc(N=Nc2nn(C)c(C)c2[N+](=O)[O-])cc1	DAGLB inhibitor 44 | DAGLB inh conf 46
O=C(Oc1ccc(Cl)c2cccnc12)N1CCCCC1	none
COc1ccc(S(=O)(=O)N2CCOCC2)cc1OC	none
COc1ccc(S(=O)(=O)N2CCOCC2)cc1N=Nc1sc(N)nc1-c1ccccc1	DAGLB inhibitor 56 | DAGLB inh conf 92
COc1cc(C=NNc2ccc(S(=O)(=O)Nc3ccccc3C(=O)O)cc2[N+](=O)[O-])ccc1O	DAGLB inhibitor 39 (no result: ANO1 block) | DAGLB inh conf 50
O=C(O)c1ccccc1NS(=O)(=O)c1ccc(NNC(=S)Nc2ccc(OC(F)F)cc2)c([N+](=O)[O-])c1	DAGLB inhibitor 52 (no result: ANO1 block) | DAGLB inh conf 67
Cc1c(C(=O)N2CCCC(C)(C(=O)NS(=O)(=O)C3CC3)C2)oc2ccccc12 (stereo not given)	none (no result: TMEM16A act, ANO1 block, DAGLB inhibitor)
COc1ccc(C2=NOC(C(=O)NC(C)C)C2)cc1 (stereo not given)	none
CC1CC(C)(C)OC(c2ccc(C(C)C)cc2)O1 (stereo not given)	none (no result: ANO1 block)
N#Cc1ccc(C(=O)N2CCCC(c3cc(C(=O)NCc4cccnc4)no3)C2)cc1 (stereo not given)	none (no result: TMEM16A act, ANO1 block, DAGLB inhibitor)
C=CCN1C(=O)S/C(=C/c2ccsc2)C1=O	none
COc1ccc(OC)c(NC(=O)C2(C)CCN2CCOc2ccccc2)c1 (stereo not given)	none (no result: TMEM16A act, ANO1 block, DAGLB inhibitor)
FC(F)(F)c1cc(C(F)(F)F)c2ccc(N/N=C/c3ccccc3)nc2n1	none
CCc1nnc(NC(=O)CSc2nnc(-c3ccccc3O)n2CC)s1	none
O=C1N=c2ccccc2=C1c1sc(=S)n(NC(=O)c2ccccc2)c1O	none
C=CCn1c(O)c(C2=c3ccccc3=NC2=O)sc1=Nc1ccc(O)cc1	DAGLB inhibitor 36 | DAGLB inh conf inactive
CC(C)n1c2ccccc2c2cc([N+](=O)[O-])ccc21	none
